Assay results: ChEMBL document CHEMBL1156045, “Discovery of novel types of inhibitors of S-adenosylmethionine synthesis by virtual screening” (J Med Chem, 2009)
Activity calls are given as the source filed them. The calls are words filed in the database; no cut-off is given here.

Columns and labels:
Escherichia coli [1] = assay: Inhibition of Escherichia coli MAT assessed as incorporation of L-[methyl-14C]methionine into S-adenosyl-methionine at 1 mM after 5 to 10 mins by scintillation counting
Procedure, shortened: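 Screen: E. coli MAT (0.25 μM) preincubated 20 min at room temperature with 1 mM compound (15% DMSO final) in Tris·Cl pH 8.0/KCl/MgCl2. 1.5 volumes of reagents added (final 0.1 mM ATP, 0.1 mM [14C]methionine, 10 mM MgCl2). Run 5 min at 25° C, stopped with 25 mM EDTA; AdoMet on P-81 filters counted.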

[2] = Inhibition of Escherichia coli MAT assessed as incorporation of L-[methyl-14C]methionine into S-adenosyl-methionine after 5 to 10 mins by scintillation counting
Procedure, shortened: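 Recombinant E. coli MAT (0.3 μM subunits) preincubated 20 min with inhibitor before substrates were added. Assay buffer was 50 mM Tris·Cl pH 8.0, 50 mM KCl, 10 mM MgCl2, 10 mM ATP and 0.5 mM L-[methyl-14C]methionine at 25 °C. Reactions were EDTA-quenched and AdoMet was captured on P-81 filters. Ki came from a nonlinear fit of fractional activity to the tight-binding equation.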

Escherichia coli [3] = assay: Inhibition of Escherichia coli MAT assessed as incorporation of L-[methyl-14C]methionine into S-adenosyl-methionine at 200 uM after 5 to 10 mins by scintillation counting in presence of ATP treated before addition of methionine
Procedure, shortened: (§1)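 Onset of inhibition: 0.3 μM MAT subunits (0.3 μM inhibitor) or 10 μM enzyme (200 μM inhibitor) incubated in 50 mM Tris·Cl, 50 mM KCl, 10 mM MgCl2 with 10 mM ATP or 1 mM L-methionine where present. Aliquots diluted into assay reagents at set times; [methyl-14C]AdoMet on P-81 filters counted.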

Escherichia coli [4] = assay: Inhibition of Escherichia coli MAT assessed as incorporation of L-[methyl-14C]methionine into S-adenosyl-methionine at 200 uM after 5 to 10 mins by scintillation counting in presence of methionine treated before addition of ATP; procedure, shortened: as §1
Escherichia coli [5] = assay: Inhibition of Escherichia coli MAT assessed as time required to achieve half maximal enzyme inhibition at 200 uM after 5 to 10 mins by scintillation counting; procedure, shortened: as §1
Escherichia coli [6] = assay: Inhibition of Escherichia coli MAT assessed as lack of recovery of detectable enzyme activity at 0.3 uM up to 20 mins measured after 24 hrs of dialysis
[7] = test system: Methanocaldococcus jannaschii; assay: Inhibition of Methanococcus jannaschii MAT at 1 mM treated for 20 mins before addition of substrate
Procedure, shortened: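 M. jannaschii MAT (0.3 μM) preincubated 20 min with 0.1–1.0 mM compound, then assayed as for E. coli enzyme (0.1 mM ATP, 0.1 mM [14C]methionine) at 37° C. [14C]AdoMet on P-81 filters counted.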

Escherichia coli [8] = assay: Antibacterial activity against Escherichia coli RP523 at 1 mM after overnight incubation by filter disk method; assay type: functional, organism-based
Procedure, shortened: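 E. coli RP523 (hyperpermeable strain): ~30 μl overnight culture spread on LB agar; 5 mm filter disks soaked with 30 μl of 1 mM compound in DMSO, or DMSO control, placed on lawn. Zone of growth inhibition measured after overnight incubation at 37° C.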

Saccharomyces cerevisiae = assay: Antifungal activity against Saccharomyces cerevisiae RDY84 at 1 mM after overnight incubation by filter disk method; assay type: functional, organism-based
Procedure, shortened: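 S. cerevisiae RDY84 (pdr1Δ pdr3Δ) lawn on YDP agar; 5 mm filter disk soaked with 1 mM compound in DMSO, or DMSO control, placed on freshly spread cells. Zone of growth inhibition measured after overnight incubation at 30° C.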

NCI60 = assay: Growth inhibition of human NCI60 cells up to 100 uM; assay type: functional, cell-based
Procedure, shortened: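 Tested by NCI Developmental Therapeutics Program against the 60 tumour cell line panel in its standard protocol, concentrations up to 100 μM.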

Compound	Activity (Escherichia coli [1])	Ki [2] [nM]	Activity (Escherichia coli [3])	Activity (Escherichia coli [4])	Activity (Escherichia coli [5]) [min]	Activity (Escherichia coli [6])	inhibition [7]	Activity (Escherichia coli [8])	Activity (Saccharomyces cerevisiae)	growth inhibition (GI) (NCI60)
Cc1ccc(NC(=O)Nc2cccc(C(F)(F)F)c2)cc1NC(=O)Nc1cccc(C(F)(F)F)c1	inactive	–	–	–	–	–	–	–	–	–
NS(=O)(=O)c1ccc(NC(=O)Nc2ccc(Cl)cc2[N+](=O)[O-])cc1	Active	6.9	inactive	Active	20	Active	inactive	inactive	inactive	inactive
